From ChEMBL document CHEMBL1157912, “Impact of nature and length of linker incorporated in agonists on toll-like receptor 9-mediated immune responses” (J Med Chem, 2010) come the findings set out here.

For experiment [1], the target named is T1, Toll-like receptor 9 (Homo sapiens) (UniProt Q9NR96).
T1 sequence (whole entry): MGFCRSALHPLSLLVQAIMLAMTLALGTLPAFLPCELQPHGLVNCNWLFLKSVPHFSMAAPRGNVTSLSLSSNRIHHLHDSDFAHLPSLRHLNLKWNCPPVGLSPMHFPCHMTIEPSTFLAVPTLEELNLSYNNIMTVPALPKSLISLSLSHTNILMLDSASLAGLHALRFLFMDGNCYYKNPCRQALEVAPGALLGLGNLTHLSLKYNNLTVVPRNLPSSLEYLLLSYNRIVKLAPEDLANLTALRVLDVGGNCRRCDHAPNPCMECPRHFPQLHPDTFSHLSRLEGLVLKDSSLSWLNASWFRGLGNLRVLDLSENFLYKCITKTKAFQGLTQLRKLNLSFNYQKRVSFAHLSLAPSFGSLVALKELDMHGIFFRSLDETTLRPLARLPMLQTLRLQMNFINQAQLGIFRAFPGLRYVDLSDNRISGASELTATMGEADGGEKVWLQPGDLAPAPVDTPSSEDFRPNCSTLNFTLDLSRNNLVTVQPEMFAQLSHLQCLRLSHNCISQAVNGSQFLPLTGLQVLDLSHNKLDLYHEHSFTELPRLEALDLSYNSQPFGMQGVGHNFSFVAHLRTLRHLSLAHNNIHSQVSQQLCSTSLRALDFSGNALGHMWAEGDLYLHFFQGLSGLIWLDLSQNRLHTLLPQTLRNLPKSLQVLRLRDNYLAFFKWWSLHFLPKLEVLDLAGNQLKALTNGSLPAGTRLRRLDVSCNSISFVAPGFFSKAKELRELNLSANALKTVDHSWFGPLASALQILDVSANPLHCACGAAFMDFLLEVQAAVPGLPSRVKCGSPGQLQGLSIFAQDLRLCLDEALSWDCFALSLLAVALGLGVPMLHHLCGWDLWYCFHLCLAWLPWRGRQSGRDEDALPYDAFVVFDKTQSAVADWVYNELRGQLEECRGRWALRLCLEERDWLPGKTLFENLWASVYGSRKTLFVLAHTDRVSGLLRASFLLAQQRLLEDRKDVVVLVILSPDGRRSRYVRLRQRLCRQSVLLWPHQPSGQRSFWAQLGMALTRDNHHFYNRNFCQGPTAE
Put plainly: Induction of TLR9-mediated immune stimulation in human PBMC assessed as IL2R production at 2 ug/ml after 24 hrs by luminex multiplex assay (RVb = 0.02 +/- 0.01 ng/ml).

The target in experiment [2] is T2, Toll-like receptor 9 (Mus musculus) (UniProt Q9EQU3).
T2 sequence (whole entry): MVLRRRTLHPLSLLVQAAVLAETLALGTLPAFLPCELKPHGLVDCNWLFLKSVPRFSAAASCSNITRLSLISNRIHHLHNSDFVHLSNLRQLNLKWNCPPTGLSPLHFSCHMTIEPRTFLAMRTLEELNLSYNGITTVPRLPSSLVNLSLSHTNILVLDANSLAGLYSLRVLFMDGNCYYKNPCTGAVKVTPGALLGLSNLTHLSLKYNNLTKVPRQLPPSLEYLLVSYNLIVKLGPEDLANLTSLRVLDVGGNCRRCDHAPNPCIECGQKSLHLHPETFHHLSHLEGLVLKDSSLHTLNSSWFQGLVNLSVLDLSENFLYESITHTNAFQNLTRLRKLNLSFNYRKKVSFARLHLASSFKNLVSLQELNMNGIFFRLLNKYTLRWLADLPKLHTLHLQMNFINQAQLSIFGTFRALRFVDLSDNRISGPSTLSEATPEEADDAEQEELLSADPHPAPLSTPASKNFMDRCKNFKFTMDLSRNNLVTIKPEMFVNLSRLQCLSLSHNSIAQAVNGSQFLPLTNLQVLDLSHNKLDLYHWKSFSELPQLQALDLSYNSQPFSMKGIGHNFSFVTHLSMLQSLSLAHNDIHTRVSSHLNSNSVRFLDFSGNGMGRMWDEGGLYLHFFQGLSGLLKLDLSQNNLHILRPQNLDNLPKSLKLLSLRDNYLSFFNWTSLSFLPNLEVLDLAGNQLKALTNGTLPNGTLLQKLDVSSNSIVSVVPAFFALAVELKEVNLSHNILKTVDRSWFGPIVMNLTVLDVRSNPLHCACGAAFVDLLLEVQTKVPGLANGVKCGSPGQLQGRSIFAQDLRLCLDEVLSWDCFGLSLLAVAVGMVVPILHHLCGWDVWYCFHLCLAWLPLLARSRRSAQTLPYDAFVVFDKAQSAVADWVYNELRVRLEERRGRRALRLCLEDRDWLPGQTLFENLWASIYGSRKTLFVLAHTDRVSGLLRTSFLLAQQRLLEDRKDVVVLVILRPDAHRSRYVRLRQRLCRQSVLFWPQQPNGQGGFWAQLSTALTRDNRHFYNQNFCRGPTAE
Put plainly: Induction of TLR9-mediated IL12 production in C57BL/6 mouse spleen cells after 24 hrs by ELISA. The class given is cell-based. In short, it runs like this: (§1)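 C57BL/6 mouse spleen cells were cultured with agonists at 0.1, 0.3, 1, 3 and 10 μg/mL for 24 h. Secreted IL-12 and IL-6 in the supernatants were measured by ELISA. Values are averages of triplicate wells from one representative of at least two independent experiments.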
On the technique in general: In an ELISA, binding on a coated surface is turned into a signal by an enzyme label.

The target of experiment [3] is T2, Toll-like receptor 9 (Mus musculus). Put plainly: Induction of TLR9-mediated IL6 production in C57BL/6 mouse spleen cells after 24 hrs by ELISA. The class given is cell-based. In short, it runs like this: as §1
Experiment [4] addresses T1, Toll-like receptor 9 (Homo sapiens). Put plainly: Induction of TLR9-mediated immune stimulation in human PBMC assessed as IP10 production at 10 ug/ml after 24 hrs by luminex multiplex assay (RVb = 0.00 ng/ml).
For experiment [5] the target is unchanged. Put plainly: Induction of TLR9-mediated immune stimulation in human PBMC assessed as IL6 production at 2 ug/ml after 24 hrs by luminex multiplex assay (RVb = 0.01 ng/ml).
Experiment [6] shares this target. Put plainly: Induction of TLR9-mediated immune stimulation in human PBMC assessed as IL12 production at 10 ug/ml after 24 hrs by luminex multiplex assay (RVb = 0.00 ng/ml).
The target is the same in experiment [7]. Put plainly: Induction of TLR9-mediated immune stimulation in human PBMC assessed as MIP1alpha production at 10 ug/ml after 24 hrs by luminex multiplex assay (RVb = 0.01 ng/ml).
For experiment [8] the target is unchanged. Put plainly: Induction of TLR9-mediated human B cell proliferation assessed as [3H]thymidine uptake after 56 hrs by scintillation counting. A digest of the protocol:
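B cells were purified from human PBMCs (healthy volunteers), about 1 × 10⁵ cells, and stimulated with various agonist concentrations for 56 h. Cells were then pulsed with 0.75 μCi [³H]-thymidine and harvested 16 h later. Incorporation was counted by scintillation and reported as cpm.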

Experiment [9] has the same target. Put plainly: Induction of TLR9-mediated immune stimulation in human PBMC assessed as MCP1 production at 2 ug/ml after 24 hrs by luminex multiplex assay (RVb = 0.08 +/- 0.02 ng/ml).
The target is the same in experiment [10]. Put plainly: Induction of TLR9-mediated immune stimulation in human PBMC assessed as IL1Ralpha production at 10 ug/ml after 24 hrs by luminex multiplex assay (RVb = 0.12 +/- 0.03 ng/ml).

As for `Cc1cn([C@H]2C[C@H](OCCOCCOCCOCCOCCOCCOP(=O)(S)O[C@H]3C[C@H](n4cc(C)c(=O)[nH]c4=O)O[C@@H]3COP(=O)(S)O[C@H]3[C@@H](O)[C@H](n4ccc(N)nc4=O)O[C@@H]3COP(=O)(S)O[C@H]3C[C@H](n4cc(C)c(=O)[nH]c4=O)O[C@@H]3COP(=O)(S)O[C@H]3C[C@H](n4cc(C)c(=O)[nH]c4=O)O[C@@H]3COP(=O)(S)O[C@H]3C[C@H](n4ccc5c(=O)[nH]c(N)nc54)O[C@@H]3COP(=O)(S)O[C@H]3[C@@H](O)[C@H](n4ccc(N)nc4=O)O[C@@H]3COP(=O)(S)O[C@H]3C[C@H](n4cc(C)c(=O)[nH]c4=O)O[C@@H]3COP(=O)(S)O[C@H]3[C@@H](O)[C@H](n4cnc5c(=O)[nH]c(N)nc54)O[C@@H]3COP(=O)(S)O[C@H]3C[C@H](n4cc(C)c(=O)[nH]c4=O)O[C@@H]3COP(=O)(S)O[C@H]3[C@@H](O)[C@H](n4ccc(N)nc4=O)O[C@@H]3COP(=O)(S)O[C@H]3C[C@H](n4cc(C)c(=O)[nH]c4=O)O[C@@H]3CO)[C@@H](COP(=O)(S)O[C@H]3[C@@H](O)[C@H](n4ccc(N)nc4=O)O[C@@H]3COP(=O)(S)O[C@H]3C[C@H](n4cc(C)c(=O)[nH]c4=O)O[C@@H]3COP(=O)(S)O[C@H]3C[C@H](n4cc(C)c(=O)[nH]c4=O)O[C@@H]3COP(=O)(S)O[C@H]3C[C@H](n4ccc5c(=O)[nH]c(N)nc54)O[C@@H]3COP(=O)(S)O[C@H]3[C@@H](O)[C@H](n4ccc(N)nc4=O)O[C@@H]3COP(=O)(S)O[C@H]3C[C@H](n4cc(C)c(=O)[nH]c4=O)O[C@@H]3COP(=O)(S)O[C@H]3[C@@H](O)[C@H](n4cnc5c(=O)[nH]c(N)nc54)O[C@@H]3COP(=O)(S)O[C@H]3C[C@H](n4cc(C)c(=O)[nH]c4=O)O[C@@H]3COP(=O)(S)O[C@H]3[C@@H](O)[C@H](n4ccc(N)nc4=O)O[C@@H]3COP(=O)(S)O[C@H]3C[C@H](n4cc(C)c(=O)[nH]c4=O)O[C@@H]3CO)O2)c(=O)[nH]c1=O` (some centres undefined), the Activity in [1] was 0.11 ng/mL; in experiment [2], “Dose-dependent effect”; in experiment [3] it was “Dose-dependent effect”; in experiment [4], 0.04 ng/mL; in experiment [5], 0.16 ng/mL; in experiment [6] it was 0.19 ng/mL. For the same compound, the Activity is 0.27 ng/mL in experiment [7], “Dose-dependent effect” in [8], 0.25 ng/mL in [9] and 83.9 ng/mL in experiment [10].

As for `Cc1cn([C@H]2C[C@H](OCC(O)COP(=O)(S)O[C@H]3C[C@H](n4cc(C)c(=O)[nH]c4=O)O[C@@H]3COP(=O)(S)O[C@H]3[C@@H](O)[C@H](n4ccc(N)nc4=O)O[C@@H]3COP(=O)(S)O[C@H]3[C@@H](O)[C@H](n4cnc5c(N)ncnc54)O[C@@H]3COP(=O)(S)O[C@H]3[C@@H](O)[C@H](n4cnc5c(N)ncnc54)O[C@@H]3COP(=O)(S)O[C@H]3[C@@H](O)[C@H](n4ccc(N)nc4=O)O[C@@H]3COP(=O)(S)O[C@H]3[C@@H](O)[C@H](n4ccc(N)nc4=O)O[C@@H]3COP(=O)(S)O[C@H]3[C@@H](O)[C@H](n4cnc5c(N)ncnc54)O[C@@H]3COP(=O)(S)O[C@H]3[C@@H](O)[C@H](n4ccc(N)nc4=O)O[C@@H]3COP(=O)(S)O[C@H]3[C@@H](O)[C@H](n4cnc5c(N)ncnc54)O[C@@H]3COP(=O)(S)O[C@H]3[C@@H](O)[C@H](n4ccc(N)nc4=O)O[C@@H]3COP(=O)(S)O[C@H]3[C@@H](O)[C@H](n4cnc5c(N)ncnc54)O[C@@H]3CO)[C@@H](COP(=O)(S)O[C@H]3[C@@H](O)[C@H](n4ccc(N)nc4=O)O[C@@H]3COP(=O)(S)O[C@H]3[C@@H](O)[C@H](n4cnc5c(N)ncnc54)O[C@@H]3COP(=O)(S)O[C@H]3[C@@H](O)[C@H](n4cnc5c(N)ncnc54)O[C@@H]3COP(=O)(S)O[C@H]3[C@@H](O)[C@H](n4ccc(N)nc4=O)O[C@@H]3COP(=O)(S)O[C@H]3[C@@H](O)[C@H](n4ccc(N)nc4=O)O[C@@H]3COP(=O)(S)O[C@H]3[C@@H](O)[C@H](n4cnc5c(N)ncnc54)O[C@@H]3COP(=O)(S)O[C@H]3[C@@H](O)[C@H](n4ccc(N)nc4=O)O[C@@H]3COP(=O)(S)O[C@H]3[C@@H](O)[C@H](n4cnc5c(N)ncnc54)O[C@@H]3COP(=O)(S)O[C@H]3[C@@H](O)[C@H](n4ccc(N)nc4=O)O[C@@H]3COP(=O)(S)O[C@H]3[C@@H](O)[C@H](n4cnc5c(N)ncnc54)O[C@@H]3CO)O2)c(=O)[nH]c1=O` (some centres undefined), the Activity was 0.06 ng/mL in experiment [1]; “Dose-dependent effect” in experiment [2]; “Dose-dependent effect” in [3]; 0.02 ng/mL in experiment [4]; 0.02 ng/mL in experiment [5]; 0.05 ng/mL in experiment [6]. Further, the Activity amounted to 0.07 ng/mL in experiment [7], 0.2 ng/mL in experiment [9] and 33.8 ng/mL in experiment [10].
